Calls of active or inactive are those of the source. No cut-off for these calls is given here.
Tests used:
[1] = test system: Lewis lung carcinoma cell line; assay: In vivo for antitumor activity against Lewis lung carcinoma; assay type: functional, Mus musculus
Method in brief: (§1)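 Mice inoculated intravenously with 10^6 Lewis lung carcinoma cells, then drug intraperitoneally in 0.1 mL 30% v/v ethanol-water on days 5, 9 and 13. D50 (mg/kg per day for 50% ILS) taken from dose-response graph. ILS at optimal dose versus untreated tumor-bearing controls. Survivors counted at 40 days.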

poly[d(A-T)] = assay: Binding constant relative to amsacrine (Δlog K) for DNA binding by ethidium bromide displacement; conditions: Bos taurus
[2] = test system: Lewis lung carcinoma cell line; assay: Evaluated in vivo for antitumor activity against Lewis lung carcinoma; g denotes ILS of 50% could not be reached at any dose level; assay type: functional, organism-based; conditions: Mus musculus; method in brief: as §1
L1210 = assay: In vitro for cytotoxicity against murine leukemia cells (L1210); assay type: functional, cell-based; conditions: Mus musculus
HCT-8 = assay: In vitro for cytotoxicity against human colon tumor cells (HCT-8) in culture; assay type: functional, cell-based
P388 [3] = assay: In vivo for antitumor activity against P388 leukemia; assay type: functional, Mus musculus
Method in brief: (§2)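 Mice given 10^6 P388 leukemia cells intraperitoneally, then drug intraperitoneally in 0.1 mL 30% v/v ethanol-water on days 1, 5 and 9. D50 (mg/kg per day giving 50% ILS) read from dose-response graph. ILS at optimal dose versus untreated controls. Long-term survival counted at 30 days.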

P388 [4] = assay: In vivo for antitumor activity against P388 leukemia.; assay type: functional, Mus musculus; method in brief: as §2
[5] = test system: Lewis lung carcinoma cell line; assay: Evaluated in vivo for antitumor activity against Lewis lung carcinoma; i denotes Inactive; assay type: functional, organism-based; conditions: Mus musculus; method in brief: as §1
P388 [6] = assay: Evaluated in vivo for antitumor activity against P388 leukemia; g denotes ILS of 50% could not be reached at any dose level; assay type: functional, organism-based; conditions: Mus musculus; method in brief: as §2
P388 [7] = assay: Compound was evaluated in vivo for antitumor activity against P388 leukemia; i denotes Inactive; assay type: functional, organism-based; conditions: Mus musculus; method in brief: as §2

Structure (SMILES)	Δlog K (poly[d(A-T)])	OD [1] [mg/kg]	D50 [2]	IC50 (L1210) [nM]	IC50 (HCT-8) [nM]	D50 (P388 [3]) [mg/kg]	ILSmax (P388 [3]) [%]	OD (P388 [4]) [mg/kg]	ILSmax [5]	D50 (P388 [6])	ILS max [5]	ILSmax (P388 [7])	ILSmax [1] [%]
CNc1cc(NS(C)(=O)=O)ccc1Nc1c2ccccc2nc2c1ccc1ccccc12	7.46	20	ILS of 50% could not be reached	189	400	45	50	45	inactive				
CNc1cc(NS(C)(=O)=O)ccc1Nc1c2ccccc2nc2ccc(Cl)cc12		150	ILS of 50% could not be reached	> 1600	2500			100	inactive	ILS of 50% could not be reached		inactive	
CNc1ccc2c(Nc3ccc(NS(C)(=O)=O)cc3NC)c3ccccc3nc2c1	7.53	2.6	ILS of 50% could not be reached	5.8	810	0.2	208	2.6	inactive				
CNc1cc(NS(C)(=O)=O)ccc1Nc1c2ccccc2nc2c(C(=O)NCC(N)=O)cccc12	5.57	45	ILS of 50% could not be reached	3500	> 104	45	87	68	inactive				
CNc1cc(NS(C)(=O)=O)ccc1Nc1c2ccccc2nc2cc([N+](=O)[O-])ccc12	6.72	8.9	ILS of 50% could not be reached	110	140	3	70	5.9	inactive				
CNC(=O)c1cccc2c(Nc3ccc(NS(C)(=O)=O)cc3NC)c3ccc(Cl)cc3nc12	6.79	30	ILS of 50% could not be reached	110	1900	30	61	45	inactive				
CNc1cc(NS(C)(=O)=O)ccc1Nc1c2ccccc2nc2cc(NC(=O)OC)ccc12	7.21	8.9	ILS of 50% could not be reached	76	715	1.5	135	13.3	inactive				

More lines, main results first:

Δlog K (poly[d(A-T)])	Structure (SMILES)	OD [1] [mg/kg]	D50 [2]	IC50 (L1210) [nM]	IC50 (HCT-8) [nM]	D50 (P388 [3]) [mg/kg]	ILSmax (P388 [3]) [%]	OD (P388 [4]) [mg/kg]	ILSmax [5]	D50 (P388 [6])	ILS max [5]	ILSmax (P388 [7])	ILSmax [1] [%]
5.8	CNc1cc(NS(C)(=O)=O)ccc1Nc1c2ccccc2nc2ccc(OC)cc12	150	ILS of 50% could not be reached	1200	1900		25	100	inactive	ILS of 50% could not be reached			
6.37	CNc1cc(NS(C)(=O)=O)ccc1Nc1c2ccccc2nc2c(Br)cccc12	100	ILS of 50% could not be reached	190	1800		35	100	inactive	ILS of 50% could not be reached			
6.42	CNc1cc(NS(C)(=O)=O)ccc1Nc1c2ccccc2nc2cc(I)ccc12	30	ILS of 50% could not be reached	29	79	10	70	45			inactive		
6.75	CNC(=O)c1ccc(Cl)c2c(Nc3ccc(NS(C)(=O)=O)cc3NC)c3ccccc3nc12			> 1600	4800		38	150		ILS of 50% could not be reached			
6.18	CNc1cc(NS(C)(=O)=O)ccc1Nc1c2ccccc2nc2c(C)ccc(C)c12			1700	2100			65		ILS of 50% could not be reached		inactive	
6.71	CNc1cc(NS(C)(=O)=O)ccc1Nc1c2ccccc2nc2cc(C)ccc12	8.9	ILS of 50% could not be reached	19	59	3.5	88	8.9					41
6.28	CNc1cc(NS(C)(=O)=O)ccc1Nc1c2ccccc2nc2c(C(N)=O)cccc12	30	ILS of 50% could not be reached	560	2800	25	109	45	inactive				
6.99	CNc1cc(NS(C)(=O)=O)ccc1Nc1c2ccccc2nc2cc(Br)ccc12	20	ILS of 50% could not be reached	38	140	5	136	66					49

From ChEMBL document CHEMBL1123442 (J Med Chem, 1986)
